Key:
Settings in all cases: stereoisomer not certain
OR51I2 (Homo sapiens) = molecular target: T1, OR51I2 (Homo sapiens) (UniProt Q9H344)
T1 sequence (whole entry): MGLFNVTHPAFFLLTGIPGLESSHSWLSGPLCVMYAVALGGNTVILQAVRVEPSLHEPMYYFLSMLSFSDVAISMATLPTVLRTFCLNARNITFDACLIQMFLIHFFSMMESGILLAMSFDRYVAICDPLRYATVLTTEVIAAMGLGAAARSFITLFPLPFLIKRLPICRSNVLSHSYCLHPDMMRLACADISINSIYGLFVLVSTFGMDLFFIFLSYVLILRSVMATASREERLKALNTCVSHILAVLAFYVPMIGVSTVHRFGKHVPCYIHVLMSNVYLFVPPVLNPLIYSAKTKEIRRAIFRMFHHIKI
Summary of the method: (§1)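 Each receptor–molecule pair is labelled responsive or non-responsive (inactive) according to whether the original authors judged the measured signal statistically different from baseline. The data were taken from the main text and supplementary material of published papers and checked for typos and inconsistencies. Assay methods differed by source, with transient luciferase assays in mammalian cell lines being common.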

OR51J1 (Homo sapiens) = molecular target: T2, OR51J1 (Homo sapiens) (UniProt Q9H342)
T2 sequence (whole entry): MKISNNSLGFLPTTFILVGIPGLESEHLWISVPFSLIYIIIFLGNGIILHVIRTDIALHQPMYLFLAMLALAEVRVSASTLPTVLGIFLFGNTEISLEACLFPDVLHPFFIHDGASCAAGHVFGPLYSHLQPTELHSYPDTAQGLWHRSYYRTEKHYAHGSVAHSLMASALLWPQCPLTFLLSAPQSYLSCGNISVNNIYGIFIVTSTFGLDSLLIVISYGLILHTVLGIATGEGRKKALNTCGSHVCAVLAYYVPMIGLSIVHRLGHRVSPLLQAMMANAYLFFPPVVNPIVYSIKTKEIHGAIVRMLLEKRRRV
Summary of the method: as §1

OR51L1 (Homo sapiens) = molecular target: T3, OR51L1 (Homo sapiens) (UniProt Q8NGJ5)
T3 sequence (whole entry): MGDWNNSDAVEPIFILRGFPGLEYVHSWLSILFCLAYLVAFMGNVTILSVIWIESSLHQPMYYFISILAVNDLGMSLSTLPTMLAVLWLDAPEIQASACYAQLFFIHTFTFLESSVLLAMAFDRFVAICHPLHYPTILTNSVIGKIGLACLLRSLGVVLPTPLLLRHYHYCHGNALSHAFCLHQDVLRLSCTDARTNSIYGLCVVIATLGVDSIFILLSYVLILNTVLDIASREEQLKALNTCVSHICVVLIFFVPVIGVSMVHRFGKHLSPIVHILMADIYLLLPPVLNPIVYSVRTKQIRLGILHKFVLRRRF
Summary of the method: as §1

OR51M1 (Homo sapiens) = molecular target: T4, OR51M1 (Homo sapiens) (UniProt Q9H341)
T4 sequence (whole entry): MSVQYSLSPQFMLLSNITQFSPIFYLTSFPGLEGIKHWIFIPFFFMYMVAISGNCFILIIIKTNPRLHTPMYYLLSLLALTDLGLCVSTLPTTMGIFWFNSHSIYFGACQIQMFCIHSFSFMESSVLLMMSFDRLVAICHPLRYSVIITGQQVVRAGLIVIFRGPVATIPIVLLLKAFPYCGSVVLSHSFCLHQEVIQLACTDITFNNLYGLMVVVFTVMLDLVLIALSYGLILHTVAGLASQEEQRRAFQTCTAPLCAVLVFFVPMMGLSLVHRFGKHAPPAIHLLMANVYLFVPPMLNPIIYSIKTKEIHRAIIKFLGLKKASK
Summary of the method: as §1

OR51Q1 (Homo sapiens) = molecular target: T5, OR51Q1 (Homo sapiens) (UniProt Q8NH59)
T5 sequence (whole entry): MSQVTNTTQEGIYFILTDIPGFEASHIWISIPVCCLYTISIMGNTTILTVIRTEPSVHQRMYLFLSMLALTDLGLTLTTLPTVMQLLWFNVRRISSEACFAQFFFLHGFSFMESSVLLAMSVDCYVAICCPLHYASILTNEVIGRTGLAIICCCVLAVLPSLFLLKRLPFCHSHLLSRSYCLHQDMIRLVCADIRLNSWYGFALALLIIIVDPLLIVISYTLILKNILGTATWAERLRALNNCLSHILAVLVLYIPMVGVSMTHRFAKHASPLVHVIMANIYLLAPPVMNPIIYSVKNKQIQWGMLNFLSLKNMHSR
Summary of the method: as §1

OR51S1 (Homo sapiens) = molecular target: T6, OR51S1 (Homo sapiens) (UniProt Q8NGJ8)
T6 sequence (whole entry): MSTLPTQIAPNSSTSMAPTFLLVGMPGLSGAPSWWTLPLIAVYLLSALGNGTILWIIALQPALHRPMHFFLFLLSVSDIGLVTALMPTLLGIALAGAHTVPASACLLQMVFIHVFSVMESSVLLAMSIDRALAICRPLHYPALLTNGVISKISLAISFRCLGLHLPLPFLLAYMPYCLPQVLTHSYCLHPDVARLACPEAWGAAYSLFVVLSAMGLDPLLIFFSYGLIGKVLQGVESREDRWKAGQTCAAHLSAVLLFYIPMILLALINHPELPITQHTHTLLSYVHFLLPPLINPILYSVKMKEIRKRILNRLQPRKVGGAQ
Summary of the method: as §1

OR51T1 (Homo sapiens) = molecular target: T7, OR51T1 (Homo sapiens) (UniProt Q8NGJ9)
T7 sequence (whole entry): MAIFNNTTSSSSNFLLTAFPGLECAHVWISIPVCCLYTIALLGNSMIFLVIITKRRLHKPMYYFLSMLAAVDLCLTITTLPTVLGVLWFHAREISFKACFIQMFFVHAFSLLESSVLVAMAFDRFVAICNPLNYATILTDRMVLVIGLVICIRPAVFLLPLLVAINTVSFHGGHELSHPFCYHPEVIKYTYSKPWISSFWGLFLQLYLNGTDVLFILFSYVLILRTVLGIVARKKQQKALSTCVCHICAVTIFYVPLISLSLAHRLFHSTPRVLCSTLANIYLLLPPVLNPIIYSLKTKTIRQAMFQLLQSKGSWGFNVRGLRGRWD
Summary of the method: as §1

OR51V1 (Homo sapiens) = molecular target: T8, OR51V1 (Homo sapiens) (UniProt Q9H2C8)
T8 sequence (whole entry): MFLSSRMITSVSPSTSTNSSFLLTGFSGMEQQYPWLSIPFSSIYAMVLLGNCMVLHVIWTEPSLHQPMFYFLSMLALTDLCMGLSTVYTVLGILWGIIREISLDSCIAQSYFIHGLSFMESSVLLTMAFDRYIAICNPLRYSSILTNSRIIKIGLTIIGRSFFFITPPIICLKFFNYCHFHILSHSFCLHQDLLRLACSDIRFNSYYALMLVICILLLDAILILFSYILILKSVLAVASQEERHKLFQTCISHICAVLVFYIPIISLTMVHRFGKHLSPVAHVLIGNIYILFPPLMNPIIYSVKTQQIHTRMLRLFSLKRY
Summary of the method: as §1

OR52A1 (Homo sapiens) = molecular target: T9, OR52A1 (Homo sapiens) (UniProt Q9UKL2)
T9 sequence (whole entry): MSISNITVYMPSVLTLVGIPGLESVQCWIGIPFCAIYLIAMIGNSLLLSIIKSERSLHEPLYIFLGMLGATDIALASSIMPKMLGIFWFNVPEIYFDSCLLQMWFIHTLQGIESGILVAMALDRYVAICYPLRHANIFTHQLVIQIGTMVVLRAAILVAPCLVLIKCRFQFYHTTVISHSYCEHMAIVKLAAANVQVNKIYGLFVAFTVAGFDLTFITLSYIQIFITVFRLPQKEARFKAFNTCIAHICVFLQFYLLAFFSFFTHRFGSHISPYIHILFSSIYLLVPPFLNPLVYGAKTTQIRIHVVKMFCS
Summary of the method: as §1

OR52A4P (Homo sapiens) = molecular target: T10, OR52A4P (Homo sapiens) (UniProt A6NMU1)
T10 sequence (whole entry): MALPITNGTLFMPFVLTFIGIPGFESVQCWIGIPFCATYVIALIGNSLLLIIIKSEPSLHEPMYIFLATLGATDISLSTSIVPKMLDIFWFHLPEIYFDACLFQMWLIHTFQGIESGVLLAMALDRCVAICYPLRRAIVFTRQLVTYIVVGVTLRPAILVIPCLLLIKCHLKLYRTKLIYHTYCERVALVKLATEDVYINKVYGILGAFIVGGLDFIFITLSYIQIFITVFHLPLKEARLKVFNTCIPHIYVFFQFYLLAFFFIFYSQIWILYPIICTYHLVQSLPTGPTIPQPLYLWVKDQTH
Summary of the method: as §1

OR52A5 (Homo sapiens) = molecular target: T11, OR52A5 (Homo sapiens) (UniProt Q9H2C5)
T11 sequence (whole entry): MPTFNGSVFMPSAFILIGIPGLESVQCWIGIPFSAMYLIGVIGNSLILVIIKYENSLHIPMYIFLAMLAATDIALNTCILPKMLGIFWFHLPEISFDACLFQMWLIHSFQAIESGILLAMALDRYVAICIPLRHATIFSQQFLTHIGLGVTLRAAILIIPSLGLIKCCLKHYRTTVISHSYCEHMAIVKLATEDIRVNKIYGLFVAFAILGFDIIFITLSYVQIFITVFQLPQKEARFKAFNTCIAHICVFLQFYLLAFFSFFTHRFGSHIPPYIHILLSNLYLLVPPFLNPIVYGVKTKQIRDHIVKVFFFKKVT
Summary of the method: as §1

OR52B2 (Homo sapiens) = molecular target: T12, OR52B2 (Homo sapiens) (UniProt Q96RD2)
T12 sequence (whole entry): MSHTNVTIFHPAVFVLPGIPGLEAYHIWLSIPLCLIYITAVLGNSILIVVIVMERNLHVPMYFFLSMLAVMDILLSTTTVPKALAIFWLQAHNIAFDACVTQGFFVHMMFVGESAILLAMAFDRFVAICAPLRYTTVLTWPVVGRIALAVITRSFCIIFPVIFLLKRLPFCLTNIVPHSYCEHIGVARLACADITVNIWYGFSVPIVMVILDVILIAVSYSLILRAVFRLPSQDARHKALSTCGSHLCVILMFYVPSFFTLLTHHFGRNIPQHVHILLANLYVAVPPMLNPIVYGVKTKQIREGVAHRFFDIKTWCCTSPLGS
Summary of the method: as §1

OR52B4 (Homo sapiens) = molecular target: T13, OR52B4 (Homo sapiens) (UniProt Q8NGK2)
T13 sequence (whole entry): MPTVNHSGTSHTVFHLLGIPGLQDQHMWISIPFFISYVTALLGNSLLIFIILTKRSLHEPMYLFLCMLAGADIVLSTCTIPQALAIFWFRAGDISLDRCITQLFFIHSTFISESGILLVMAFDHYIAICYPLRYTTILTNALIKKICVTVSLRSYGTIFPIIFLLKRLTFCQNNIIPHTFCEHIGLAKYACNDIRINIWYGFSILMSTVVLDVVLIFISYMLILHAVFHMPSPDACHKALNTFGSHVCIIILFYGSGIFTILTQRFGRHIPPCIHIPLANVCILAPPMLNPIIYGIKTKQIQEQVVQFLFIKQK
Summary of the method: as §1

OR52B6 (Homo sapiens) = molecular target: T14, OR52B6 (Homo sapiens) (UniProt Q8NGF0)
T14 sequence (whole entry): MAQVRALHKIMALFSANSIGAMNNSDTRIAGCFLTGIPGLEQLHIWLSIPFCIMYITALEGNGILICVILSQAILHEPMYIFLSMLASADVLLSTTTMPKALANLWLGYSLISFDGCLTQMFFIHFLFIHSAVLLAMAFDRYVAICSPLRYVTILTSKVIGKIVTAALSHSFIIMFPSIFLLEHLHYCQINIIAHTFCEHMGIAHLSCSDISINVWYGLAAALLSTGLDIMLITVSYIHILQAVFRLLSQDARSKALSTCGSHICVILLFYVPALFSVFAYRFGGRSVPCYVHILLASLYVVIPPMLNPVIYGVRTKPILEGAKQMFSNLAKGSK
Summary of the method: as §1

OR52D1 (Homo sapiens) = molecular target: T15, OR52D1 (Homo sapiens) (UniProt Q9H346)
T15 sequence (whole entry): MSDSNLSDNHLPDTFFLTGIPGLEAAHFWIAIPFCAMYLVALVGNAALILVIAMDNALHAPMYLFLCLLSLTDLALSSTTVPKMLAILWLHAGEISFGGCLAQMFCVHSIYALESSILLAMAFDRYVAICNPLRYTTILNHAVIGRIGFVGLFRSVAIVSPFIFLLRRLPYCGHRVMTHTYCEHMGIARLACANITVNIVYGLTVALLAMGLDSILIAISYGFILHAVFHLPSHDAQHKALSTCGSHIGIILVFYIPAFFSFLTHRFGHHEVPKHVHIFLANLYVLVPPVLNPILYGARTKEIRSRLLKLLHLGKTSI
Summary of the method: as §1

OR52E2 (Homo sapiens) = OR52E2 (Homo sapiens) (UniProt Q8NGJ4)
Summary of the method: as §1

OR52E4 (Homo sapiens) = OR52E4 (Homo sapiens) (UniProt Q8NGH9)
Summary of the method: as §1

OR52E5 (Homo sapiens) = OR52E5 (Homo sapiens) (UniProt Q8NH55)
Summary of the method: as §1

OR52E6 (Homo sapiens) = OR52E6 (Homo sapiens) (UniProt Q96RD3)
Summary of the method: as §1
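Also: active if original authors judged signal statistically different from baseline.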

Chain of OR52E4 (Homo sapiens) (Q8NGH9 whole entry): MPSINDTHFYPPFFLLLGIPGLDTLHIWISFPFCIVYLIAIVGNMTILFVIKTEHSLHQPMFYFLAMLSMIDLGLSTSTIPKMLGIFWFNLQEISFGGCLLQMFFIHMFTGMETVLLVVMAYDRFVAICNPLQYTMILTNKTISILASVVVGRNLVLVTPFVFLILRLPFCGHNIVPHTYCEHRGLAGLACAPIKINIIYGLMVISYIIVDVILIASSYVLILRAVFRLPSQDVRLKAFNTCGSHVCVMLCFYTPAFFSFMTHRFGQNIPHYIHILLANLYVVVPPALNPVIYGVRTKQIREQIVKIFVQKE
Chain of OR52E6 (Homo sapiens) (Q96RD3 whole entry): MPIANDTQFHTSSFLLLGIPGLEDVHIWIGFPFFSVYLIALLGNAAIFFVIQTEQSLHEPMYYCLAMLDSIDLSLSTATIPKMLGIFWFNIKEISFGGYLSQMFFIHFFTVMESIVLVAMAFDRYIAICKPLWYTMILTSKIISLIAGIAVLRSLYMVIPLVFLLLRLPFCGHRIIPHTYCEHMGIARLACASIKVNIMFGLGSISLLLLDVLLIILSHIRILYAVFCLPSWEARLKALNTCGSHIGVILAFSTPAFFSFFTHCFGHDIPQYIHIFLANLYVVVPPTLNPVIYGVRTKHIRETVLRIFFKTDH
Chain of OR52E5 (Homo sapiens) (Q8NH55 whole entry): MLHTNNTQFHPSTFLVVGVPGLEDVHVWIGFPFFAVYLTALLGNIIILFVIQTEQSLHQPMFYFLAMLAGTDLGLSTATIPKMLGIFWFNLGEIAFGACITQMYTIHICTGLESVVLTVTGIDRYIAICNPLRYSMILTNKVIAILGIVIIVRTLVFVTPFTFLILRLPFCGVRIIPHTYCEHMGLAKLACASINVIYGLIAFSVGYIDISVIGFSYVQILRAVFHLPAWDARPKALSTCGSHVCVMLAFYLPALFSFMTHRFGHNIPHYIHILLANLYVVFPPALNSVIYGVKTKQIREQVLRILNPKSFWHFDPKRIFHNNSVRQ
Chain of OR52E2 (Homo sapiens) (Q8NGJ4 whole entry): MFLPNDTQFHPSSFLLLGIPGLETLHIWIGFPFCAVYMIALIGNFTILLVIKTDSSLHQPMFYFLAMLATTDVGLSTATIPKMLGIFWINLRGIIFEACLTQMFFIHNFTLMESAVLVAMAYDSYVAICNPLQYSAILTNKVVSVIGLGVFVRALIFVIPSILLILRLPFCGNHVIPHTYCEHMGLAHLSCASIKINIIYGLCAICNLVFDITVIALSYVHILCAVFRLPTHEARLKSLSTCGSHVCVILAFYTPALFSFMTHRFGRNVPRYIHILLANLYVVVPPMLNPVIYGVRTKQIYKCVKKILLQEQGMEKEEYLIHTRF

## CCCCCC(S)C(C)CO (centres undefined)
OR51I2 (Homo sapiens)
  odorant receptor agonist call: inactive
OR51J1 (Homo sapiens)
  odorant receptor agonist call: inactive
OR51L1 (Homo sapiens)
  odorant receptor agonist call: inactive
OR51M1 (Homo sapiens)
  odorant receptor agonist call: inactive
OR51Q1 (Homo sapiens)
  odorant receptor agonist call: inactive
OR51S1 (Homo sapiens)
  odorant receptor agonist call: inactive
OR51T1 (Homo sapiens)
  odorant receptor agonist call: inactive
OR51V1 (Homo sapiens)
  odorant receptor agonist call: inactive
OR52A1 (Homo sapiens)
  odorant receptor agonist call: inactive
OR52A4P (Homo sapiens)
  odorant receptor agonist call: inactive
OR52A5 (Homo sapiens)
  odorant receptor agonist call: inactive
OR52B2 (Homo sapiens)
  odorant receptor agonist call: inactive
OR52B4 (Homo sapiens)
  odorant receptor agonist call: inactive
OR52B6 (Homo sapiens)
  odorant receptor agonist call: inactive
OR52D1 (Homo sapiens)
  odorant receptor agonist call: inactive
OR52E2 (Homo sapiens)
  odorant receptor agonist call: inactive
OR52E4 (Homo sapiens)
  odorant receptor agonist call: inactive
OR52E5 (Homo sapiens)
  odorant receptor agonist call: inactive
OR52E6 (Homo sapiens)
  odorant receptor agonist call: inactive

## C=C(C)C1CCC(C)C(=O)C1 (centres undefined)
OR51L1 (Homo sapiens)
  odorant receptor agonist call: inactive

## CCCCCC1=C(C)CCC1=O
OR51L1 (Homo sapiens)
  odorant receptor agonist call: inactive

## CCCCCCC(=O)OC
OR52D1 (Homo sapiens)
  odorant receptor agonist call: active

## O=C(O)C=Cc1ccccc1
OR52D1 (Homo sapiens)
  odorant receptor agonist call: active

## CC12CCC(CC1=O)C2(C)C (centres undefined)
OR51L1 (Homo sapiens)
  odorant receptor agonist call: inactive
OR52D1 (Homo sapiens)
  odorant receptor agonist call: inactive

## CCCCCCCCO
OR51L1 (Homo sapiens)
  odorant receptor agonist call: inactive
OR52D1 (Homo sapiens)
  odorant receptor agonist call: inactive

## CCCCCCCO
OR51L1 (Homo sapiens)
  odorant receptor agonist call: inactive
OR52D1 (Homo sapiens)
  odorant receptor agonist call: inactive

Reference: the M2OR odorant receptor database
